Apaf-1 act – activators of human Apaf-1 apoptosome | O14727 | Apaf-1 apoptosome caspase-3 activation, DEVD-Rh110 fluorescence; stronger effect = lower value | activity change, negative = activation, % at 20 µM | 330,000 compounds, 0.31% hits | AID 489031;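 active means activity change at or below -40% at 20 µM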
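System: Reconstituted apoptosome of Apaf-1, cytochrome c, caspase-9, procaspase-3 | Reagent: dATP, cytochrome c, and (Z-DEVD)2-Rh110 caspase-3 substrate | Times: 30 min compound preincubation and 50 min reaction, both room temperature | Detection: Caspase-3-released Rh110 fluorescence, 540 nm emission, 480 nm excitation | Measure: Caspase-3 activity via Apaf-1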
Rh110 act interf – counter-screen for Apaf-1 activators: fluorescence interference. shares compounds with Apaf-1 act. 980 tested, under 10 active. Rh110 fluorescence interference, quenched caspase reaction, Ex480/Em540. fluorescence interference (activity change), % at 20 µM, hits read low;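 active means mean activity change at or below -40% when tested at 20 µM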
Apaf-1 act conf2 – confirmation of human Apaf-1 activators | shares compounds with Apaf-1 act | activity change, negative = activation, % at 20 µM | reconstituted apoptosome caspase-3 activity, DEVD-Rh110 fluorescence; stronger effect = lower value | 980 compounds, 5% hits | AID 504617;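 active means mean activity change at or below -40%, meaning activation of 40% or more, at 20 µM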
The depositor's hits bear a star. Only a sample is shown.

SMILES | Apaf-1 act | others
CCN(CC)CCN(C(=O)c1ccc2c(c1)CCCC2)c1nc2ccc(C)cc2s1 | 51
CC(=O)N(C1=C(N2CCOCC2)C(=O)c2ccccc2C1=O)c1ccc(C(=O)O)cc1 | 59
Cc1cccc(CC(=O)NCCn2c(C)cc3ccccc32)c1 | 41
C#CCOCCOCCOCCNc1nc(N2CCN(C(=O)[C@H](Cc3ccc(O)cc3)n3cc([C@@H](N)C(C)CC)nn3)CC2)nc(N2CCN(C(=O)[C@H](Cc3cc4ccccc4[nH]3)n3cc([C@@H](N)Cc4ccc(O)cc4)nn3)CC2)n1 (some centres not stated) | 56
CCC(C)(C)c1ccc(OCCCC[n+]2cccc(C)c2C)c(C(C)(C)CC)c1 | 69
O=C1C(Cl)=C(NCCN2CCCCC2)C(=O)c2ccccc21 | 68
COc1cccc(N2CCN(CC(=O)Nc3ccccc3C(=O)NCCc3ccccc3)CC2)c1 | 50
COc1ccc2cc1Oc1ccc(cc1)CC1c3c(cc(OC)c4c3Oc3cc5c(cc3O4)CCNC5C2)CCN1C (configuration not stated) | 41
CCOC(=O)c1cc(C(=O)c2cccs2)n2ccc(C(C)=O)cc12 | 42
CCOc1ccc(-n2nc3ccc(N)cc3n2)cc1 | 84
COc1ccc(/C=N/NC(=O)c2nn(-c3ccc(Cl)cc3)c(=O)c3c(N)scc23)cc1 | 54
CCC1C(=O)N=C(SCC(=O)Nc2nc3ccccc3s2)NC1=O (configuration not stated) | 70
Cc1cc(C)cc(NC2=C(N)C(=O)c3ccccc3C2=O)c1 | 74
Cn1c(=O)oc2cc(S(=O)(=O)Nc3ccccc3O)ccc21 | -46* | Rh110 act interf=10;Apaf-1 act conf2=14
CCc1ccc(S(=O)(=O)Nc2cc(SCC(=O)O)c(O)c3ccccc23)cc1 | 71
COc1ccc2nc3ccccc3nc2c1N | 92
Cc1cc(C(C)(C)CC(C)(C)C)ccc1OCCOCC[N+](C)(C)Cc1ccccc1 | 86
C(=N\c1c(-c2ccccc2)nc2n1CCS2)/c1ccccc1 | 41
Cc1cc2cc(C(c3nnnn3Cc3ccco3)N3CCc4ccccc4C3)c(=O)[nH]c2cc1C (configuration not stated) | 41
CCOc1ccc(C(=O)Nc2sc3c(c2C(=O)OC)CC(C)(C)NC3(C)C)cc1 | 41
N#Cc1c(NCCCO)nc(NCc2ccccc2)c2c1CCN(Cc1ccccc1)C2 | 69
O=C(CCn1c2c(c3ccccc31)CCCC2)NNC(=O)c1ccc([N+](=O)[O-])cc1 | 81
COc1cc2[nH]c(C(=O)NN)c(N)c2cc1OC | 48
O=C(CSc1ccc2nnc(-c3ccccc3)n2n1)N1CCCCC1 | -113* | Rh110 act interf=2;Apaf-1 act conf2=9
CC/C(=N/Nc1cccc(C)c1)c1cnnc(SC)n1 | 63
SMILES | Apaf-1 act | others
CCCCc1nc(N2CCN(C(=O)c3ccco3)CC2)c(C#N)c2c1CCCC2 | 42
CCCC(=O)N1c2ccccc2[C@@H](N(C(C)=O)c2ccccc2)C[C@H]1C | -55* | Rh110 act interf=0;Apaf-1 act conf2=12
CN(Cc1nccs1)C(=O)CC1C(=O)NCCN1Cc1ccc(-c2ccccc2)cc1 (configuration not stated) | -330* | Rh110 act interf=6;Apaf-1 act conf2=15
c1ccc(CNc2nc(NCc3ccccc3)c3ccccc3n2)cc1 | 66
Cc1cc(C(=O)OCC(=O)Nc2ccccc2C#N)c(C)o1 | -45* | Rh110 act interf=-11;Apaf-1 act conf2=7
CCN1C(N(C)CCc2c[nH]c3ccccc23)=N[C@@H](c2cccc(C(F)(F)F)c2)C(C(=O)OC)=C1C | 55
CCN(CC)CCN(C(=O)c1ccc(C(C)=O)cc1)c1nc2ccc(Cl)cc2s1 | -329* | Rh110 act interf=11;Apaf-1 act conf2=22
CCCCn1c(NC(=O)c2ccccc2Cl)c(C#N)c2nc3ccccc3nc21 | 93
Cc1cc(C(=O)COc2cccc3cccnc23)c(C)n1C | 53
O=C(C[C@H]1C[C@H](C(=O)N2CCCCC2)[C@@]2(CCc3ccccc3)c3[nH]c4cc(-c5ccco5)ccc4c3CCN2C1=O)NCCN1CCOCC1 | 48
OC(CN1CCN(c2ccccc2)CC1)c1ccc2c(c1)CCN2 (configuration not stated) | -460* | Rh110 act interf=18;Apaf-1 act conf2=14
CCC(C)NCCOCCOc1ccc(Br)cc1 (configuration not stated) | -47* | Rh110 act interf=2;Apaf-1 act conf2=11
Cn1c(-c2sccc2OCc2ccccc2)n[nH]c1=S | -289*

Screening data (PubChem)
